Compound activity deposited in PubChem by several laboratories.
Arbovirus anti – antivirals against arbovirus infection, primary screen, cell-based, full library, 10K replicate subset. arbovirus infection cell-based antiviral screen. inhibition, % at 10 µM. 200,000 compounds, 0.37% hits. AID 1251, 2008; in the data active = inhibition above about 30%
MDM2 E3 inh – MDM2-luciferase reporter signal enhancers, primary screen, MDM2 E3 ligase inhibitor project, cell-based, luminescence, 1536-well | 210,000 compounds, 0.11% hits | cell-based MDM2 ubiquitination luciferase reporter, 2 h; 0 = plate control, 100 = twice control, blank-subtracted | E3 ubiquitin-protein ligase Mdm2 (Homo sapiens), Q00987 | AID 1230, 2008 | signal enhancement, % at 5 µM;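 active = signal enhancement of 30% or more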;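 note: luminescence tracks abundance of the self-degrading MDM2-luciferase fusion protein; higher signal means inhibition of MDM2 E3 ligase activity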
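Material: Stable MDM2–luciferase fusion reporter cells | Amount: 2000 cells seeded into each well | Dosing: One concentration, 5 µM, with 0.2% DMSO | Incubation: 4 h cell settling then 2 h compound exposure, 37 °C | Measured by: Luciferase luminescence | Read-out basis: % enhancement relative to plate controls after blank subtraction | Benchmarks: Control and blank well means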
KCC2 mod – KCC2 cotransporter modulators, thallium flux, primary screen, cell-based, HEK293 KCC2, FluoZin-2 fluorescence, MLSMR | Solute carrier family 12 member 5 (Homo sapiens), Q9H2X9 | KCC2 cells, thallium flux FluoZin-2 fluorescence | B-score of Tl+ flux slope (higher = more flux/activation; lower = inhibition) at 10 µM | 190,000 compounds, 2.2% hits | AID 1456, 2008;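 active = thallium flux slope and its plate-corrected score both differing from the plate sample mean at a set confidence after two filtering rounds, in either direction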;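 note: slope of fluorescence scaled to starting intensity during 10 to 20 s after thallium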
PKD1 inh – inhibitors of human PKD1 kinase, biochemical, fluorescence polarization. AID 797, 2007. Serine/threonine-protein kinase D1 (Homo sapiens), Q15139. inhibition, % (concentration not given with the values). 200,000 compounds, 0.056% hits. PKD1 kinase fluorescence polarization assay; in the data active = inhibition above about 50%
Target sequence (Q15139 whole entry, looked up): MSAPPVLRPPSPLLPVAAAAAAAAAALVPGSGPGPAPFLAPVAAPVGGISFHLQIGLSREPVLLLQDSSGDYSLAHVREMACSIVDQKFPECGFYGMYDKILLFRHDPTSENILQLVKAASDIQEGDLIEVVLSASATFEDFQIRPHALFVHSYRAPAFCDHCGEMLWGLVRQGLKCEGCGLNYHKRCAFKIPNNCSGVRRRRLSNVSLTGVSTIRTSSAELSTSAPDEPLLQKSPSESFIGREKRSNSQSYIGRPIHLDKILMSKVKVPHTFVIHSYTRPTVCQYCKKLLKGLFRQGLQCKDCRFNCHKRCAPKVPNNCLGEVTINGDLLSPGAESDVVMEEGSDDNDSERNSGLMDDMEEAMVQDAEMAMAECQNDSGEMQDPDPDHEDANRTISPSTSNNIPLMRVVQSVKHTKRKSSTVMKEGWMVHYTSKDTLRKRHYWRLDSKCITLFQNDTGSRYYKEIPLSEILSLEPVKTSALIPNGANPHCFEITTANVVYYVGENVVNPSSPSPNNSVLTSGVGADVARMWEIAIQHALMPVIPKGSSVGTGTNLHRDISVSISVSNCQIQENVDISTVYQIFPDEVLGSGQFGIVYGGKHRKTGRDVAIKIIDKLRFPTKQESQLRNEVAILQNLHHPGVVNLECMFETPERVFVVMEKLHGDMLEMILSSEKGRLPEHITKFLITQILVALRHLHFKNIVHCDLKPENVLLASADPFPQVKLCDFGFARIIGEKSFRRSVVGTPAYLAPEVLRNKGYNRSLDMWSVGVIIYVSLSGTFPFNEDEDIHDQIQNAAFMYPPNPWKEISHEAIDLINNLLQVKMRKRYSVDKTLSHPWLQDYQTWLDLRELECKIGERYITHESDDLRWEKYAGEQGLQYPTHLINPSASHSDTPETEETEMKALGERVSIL
ROMK mod – ROMK potassium channel modulators, primary screen, cell-based, thallium flux, MLSMR library. B-score at 10 µM. ATP-sensitive inward rectifier potassium channel 1 (Homo sapiens), P48048. 130,000 compounds, 2% hits. Tet-inducible ROMK, thallium flux fluorescence; actives lie on both sides;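 active = signal ratio slope over the read window, or its plate-corrected B-score, at least 3 SD from the plate mean, either direction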;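 note: B-score of the F/F0 ratio slope over 7 to 12 s after thallium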
m-calpain inh – inhibitors of pig calpain II, primary screen, biochemical, fluorogenic peptide substrate, 1536-well; purified calpain II, 30 min; inhibition, % at 16 µM; 220,000 compounds, 0.37% hits; AID 1236, 2008;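 active = inhibition above about 50%, limit read from the data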
* hit, by the source's call; i = inactive; . = no result shown. Only some compounds are listed: those with a hit (about 3.7% of all), similar ones and a draw of the others.

SMILES | Arbovirus anti | MDM2 E3 inh | KCC2 mod | PKD1 inh | ROMK mod | m-calpain inh
Fc1cccc(C2NN=C(c3ccccc3)S2)c1 (stereo unspecified) | -2 | -38 | 26* | 0 | -0.64 | 16
CN(CCc1cn[nH]c1)Cc1nc(Cc2ccccc2)no1 | 2 | 5 | 0.59 | -5 | 0.028 | 21
CC(Oc1ccc(Br)cc1)c1nc2c3ccccc3nc(=S)n2[nH]1 (stereo unspecified) | -28 | -3 | 26* | -7 | 2.9* | -52
O=C(COc1ccc(Br)cc1Br)NC(=S)N1CCCc2ccccc21 | -2 | 0 | 11* | -1 | 1.1 | 7
CCOCCCNC(=S)N1CCC(NC(=O)C23CC4CC(CC(C4)C2)C3)CC1 | -2 | -7 | 0.76 | 2 | -0.23 | 16
O=C(/C=C/c1cccc([N+](=O)[O-])c1)n1cnc2ccccc21 | -28 | 49* | -0.21 | 3 | -0.78 | -33
Cc1ccccc1Cn1c(=O)n(CC2CCC(C(=O)NCCc3ccccc3)CC2)c(=O)c2ccccc21 (stereo unspecified) | -20 | -3 | 0.19 | 2 | . | 66*
CCOC(=O)c1cc(-c2ccc(Cl)cc2)nc2c1c(=O)[nH]c(=O)n2CCOC | -1 | 0 | 0.19 | 13 | 0.095 | -367
CCCOc1ccc(C(=O)NCCC(=O)NCCCC(=O)OCC)cc1 | 6 | -14 | . | -2 | . | -5
O=C(CCC(=O)c1ccc(F)cc1)Nc1cccc(S(=O)(=O)Nc2cccc(Cl)c2)c1 | 4 | -3 | -0.56 | -7 | 0.33 | -24
O=C(/C=C/c1ccc(Br)o1)Nc1nccs1 | 10 | -17 | -0.11 | -2 | -0.49 | -38
CCCc1ccc(OCC(=O)Nc2cc(S(=O)(=O)CC)ccc2O)cc1 | 15 | 4 | -0.91 | -6 | -0.57 | -39
Cc1cc(NC(=O)C2CC2)ncc1NC(=O)C12CC3CC(CC(C3)C1)C2 | 4 | 30* | . | -5 | -0.67 | 3
C=CCn1c(CSCc2ccc(Cl)cc2)nnc1SCC(=O)NCc1ccccc1 | 16 | -7 | -1.9 | 1 | -3* | -2
O=C(O/N=C1\CCCCC1c1ccc([N+](=O)[O-])cc1[N+](=O)[O-])c1c(F)cccc1F (stereo unspecified) | -5 | -18 | . | 6 | . | 63*
Cn1cc(CN2CCCC(CO)(Cc3ccccc3)C2)cn1 (stereo unspecified) | -7 | 3 | 2.3 | 4 | 0.012 | -30
COc1ccc(Nc2oc(COc3ccc(OC)cc3)nc2C#N)cc1 | -9 | 1 | 0.41 | -8 | . | -34
COc1ccc(C2C(CC(=O)O)=C(O)C(=O)N2c2ccccc2)cc1 (stereo unspecified) | 1 | 34* | . | -12 | 0.17 | -28
Cc1cc(C)c2nc(NC(=O)c3cc(C)on3)sc2c1 | 10 | -14 | 39* | -2 | 1.7 | -127
Cc1cc(C(=O)CSc2nnnn2-c2ccccc2)c(C)n1-c1ccc2c(c1)OCO2 | 3 | -10 | 0.016 | -3 | 0.12 | 8
COc1ccc(CCNC(=O)c2ccc(Cl)cc2Cl)cc1 | -6 | -16 | -0.037 | -5 | -0.72 | 41
CCCCN1/C(=C/c2ccc3ccccc3[n+]2CC)Sc2ccccc21 | -37 | -68 | i | 4 | . | -4
O=C(Nc1nc(=S)ss1)c1ccc(Cl)cc1Cl | -5 | 19 | 5* | -7 | . | 11
COCCn1c(N)c(C(=S)NC(=O)c2cccs2)c(=O)[nH]c1=O | . | -12 | -0.015 | . | 1.3 | 19
CC(=O)Nc1ccc(SC[C@H](CC(C)C)N2CCN(CC(C)C)CCC2=O)cc1 | . | 9 | 0.12 | . | . | -7
SMILES | Arbovirus anti | MDM2 E3 inh | KCC2 mod | PKD1 inh | ROMK mod | m-calpain inh
CCCCOC(=O)CCCN1C(=O)/C(=C2\SC(=S)N(CCCC(=O)OCCCC)C2=O)SC1=S | . | . | 0.0074 | . | . | -4
C=CCn1c(SCC(=O)Nc2sccc2C(N)=O)nc2ccc(Cl)cc2c1=O | -6 | . | 11* | -3 | . | -118
O=C(NCCC1=CCCCC1)c1ccc(Br)o1 | -1 | -5 | . | 0 | . | -1
CC(=O)c1c(N2CCN(Cc3ccccc3)CC2)[nH]c(-c2ccccc2)nc1=S | 9 | -13 | 45* | -11 | 7.5* | -39
CC(C)OCCCn1c(=S)[nH]c2cc3c(cc2c1=O)OCO3 | 0 | -21 | 12* | -7 | . | 14
COc1cccc(C2CC(=O)C3=C(C2)Nc2ccccc2N(C(=O)CCC(=O)O)C3c2ccc(F)cc2)c1 (stereo unspecified) | . | . | 0.5 | . | . | -24
CCOC(=O)N1CCN(CC(=O)Nc2sccc2C#N)CC1 | 13 | -11 | 0.15 | -8 | 0.0059 | 82*
Cn1nnnc1SCC(=O)NC1CCCCC1 | 4 | 5 | -0.0018 | -4 | . | 57*
COc1cccc(C(=O)N2c3ccccc3Sc3ccccc32)c1 | -5 | -25 | 0.12 | -2 | . | 52*
CC1=NN(c2cccc(C(=O)O)c2)C(=O)/C1=C\C=C\c1ccco1 | 13 | 36* | 0.32 | -1 | -1.9 | 12
CC(NC(=O)c1ccccc1)c1ccc(F)cc1 (stereo unspecified) | 8 | 0 | 1.1 | -7 | 1.2 | 62*
CCOc1ccc(NC(=O)CN2C(=O)/C(=C3\SC(=S)N(C4CCS(=O)(=O)C4)C3=O)c3ccccc32)cc1 (stereo unspecified) | . | . | -0.0056 | . | . | 63*
O=C(NC12CC3CC(CC(C3)C1)C2)N1CCC(O)(c2ccc3c(c2)OCO3)CC1 | -6 | -14 | 0.13 | -3 | 0.26 | 6
Cc1ccccc1C(=O)N/N=C1\SCC(=O)N1Cc1ccco1 | 2 | -19 | 0.5 | 4 | -1.1 | -20
COc1cccc(CC2(CO)CCN(Cc3ccc4cccc(F)c4n3)CC2)c1 | 8 | -6 | . | 6 | 0.018 | 20
CC(C(=O)N1CCN(c2ccc(Cl)cc2)CC1)c1ncc(C(F)(F)F)cc1Cl (stereo unspecified) | -3 | -13 | -1.1 | -16 | . | -8
O=C(Cc1nn[nH]n1)NCc1ccccc1Cl | -1 | 0 | -1.1 | -2 | -0.97 | 7
CCc1ccc2nc(NC(=O)c3cc(C)on3)sc2c1 | -17 | -19 | 42* | 2 | . | 31
CCOC(=O)c1c(NC(=O)c2cc(C3CC3)on2)sc2c1CCCC2 | 3 | . | . | . | . | .
COc1ccccc1Cn1[nH]nnc1=S | . | -7 | . | . | . | -5
CCCOc1ccc(OCCN2CCCC(C)C2)cc1 (stereo unspecified) | -20 | 0 | 0.0013 | 1 | -0.91 | 50*
Cc1ccc2nc(C)c(C(=O)NN=C3CCCCCC3)n2c1 | -7 | -3 | 1.3 | 1 | 0.63 | -23
S=c1nc(C2COc3ccccc3O2)[nH][nH]1 (stereo unspecified) | 10 | -8 | 0.046 | -12 | 0.5 | -6
